Laboratory results reported in ChEMBL document CHEMBL3734658, “Ring-truncated deguelin derivatives as potent Hypoxia Inducible Factor-1α (HIF-1α) inhibitors” (Eur J Med Chem, 2015).
Calls of active or inactive are those of the source. The rule behind the calls is not given here.

Assays:
[1] = target: Hypoxia-inducible factor 1-alpha (Homo sapiens) (UniProt Q16665); assay: Inhibition of HIF-1alpha in human H1299 cells at 100 nM after 72 hrs subsequently incubated for 12 hrs under hypoxic conditions by Western blot assay relative to control; format: cell-based; conditions: values are per cent of control
Sequence of Hypoxia-inducible factor 1-alpha (Homo sapiens) (Q16665 whole entry, looked up): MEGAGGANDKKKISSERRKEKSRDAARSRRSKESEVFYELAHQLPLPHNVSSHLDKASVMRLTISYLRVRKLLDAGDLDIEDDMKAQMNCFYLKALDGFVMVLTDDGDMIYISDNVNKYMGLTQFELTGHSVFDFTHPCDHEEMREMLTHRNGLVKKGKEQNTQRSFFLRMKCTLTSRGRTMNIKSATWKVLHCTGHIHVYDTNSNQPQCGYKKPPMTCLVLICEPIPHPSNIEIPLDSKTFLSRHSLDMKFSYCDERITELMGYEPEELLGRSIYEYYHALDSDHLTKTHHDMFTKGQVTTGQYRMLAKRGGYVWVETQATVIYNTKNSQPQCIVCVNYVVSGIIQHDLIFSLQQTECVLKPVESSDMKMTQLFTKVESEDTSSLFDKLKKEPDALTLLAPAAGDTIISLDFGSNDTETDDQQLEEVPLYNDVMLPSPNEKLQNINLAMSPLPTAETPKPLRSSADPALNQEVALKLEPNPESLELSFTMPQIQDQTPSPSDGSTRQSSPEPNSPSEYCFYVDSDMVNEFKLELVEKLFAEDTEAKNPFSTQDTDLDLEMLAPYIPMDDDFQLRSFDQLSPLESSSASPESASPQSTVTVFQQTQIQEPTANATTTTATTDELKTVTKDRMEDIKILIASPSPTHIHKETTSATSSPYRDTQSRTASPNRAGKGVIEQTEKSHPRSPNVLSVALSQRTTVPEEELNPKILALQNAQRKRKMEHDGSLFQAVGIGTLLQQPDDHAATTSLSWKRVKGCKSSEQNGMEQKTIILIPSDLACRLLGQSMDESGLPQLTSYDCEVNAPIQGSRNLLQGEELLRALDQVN
How it was run: (§1)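 H1299 non-small-cell lung carcinoma cells were left untreated or exposed to compound at 100 nM (or 10 nM for a follow-up subset) for 72 h. They were then held under hypoxia for 12 h, and HIF-1α protein was assessed by western blot.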

[2] = target: Hypoxia-inducible factor 1-alpha (Homo sapiens) (UniProt Q16665); assay: Inhibition of HIF-1alpha in human H1299 cells at 10 nM after 72 hrs subsequently incubated for 12 hrs under hypoxic conditions by Western blot assay relative to control; format: cell-based; conditions: values are per cent of control; how it was run: as §1
[3] = Cytotoxicity against mouse HT22 cells assessed as cell viability at 0.1 to 10 uM; format: cell-based; conditions: ht-22, 10 µM
[4] = Antitumor activity against human H1299 cells assessed as reduction in cell viability at 20 uM by MTT assay; format: functional; conditions: NCI-H1299
[5] = system: NCI-H1299; assay: Antitumor activity against human H1299 cells assessed as reduction in cell viability by MTT assay; format: functional, cell-based
[6] = target: Hypoxia-inducible factor 1-alpha (Homo sapiens) (UniProt Q16665); assay: Inhibition of HIF-1alpha in human H1299 cells after 72 hrs subsequently incubated for 12 hrs under hypoxic conditions by Western blot assay relative to control; format: cell-based; how it was run: as §1
[7] = species: Homo sapiens; assay: Antiangiogenic activity in human RMVEC assessed as inhibition of VEGF-induced cell proliferation under hypoxic condition at 100 nM by [3H]thymidine incorporation assay; format: functional
[8] = species: Homo sapiens; assay: Antiangiogenic activity in human RMVEC assessed as inhibition of VEGF-induced cell migration under hypoxic condition at 100 nM by transwell chamber system; format: functional

SMILES | response, % of control [1] [%] | further results
COc1cc2c(cc1OC)[C@@H]1C(=O)c3ccc4c(c3O[C@@H]1CO2)C=CC(C)(C)O4 [DEGUELIN] | 64 | response, % of control [2]: 94%; Activity [3]: Toxic
COc1ccc(C(C)C(OC(=O)N(C)C)c2ccc3c(c2OC)C=CC(C)(C)O3)c(F)c1OC (stereo not given) | 64.1 | response, % of control [2]: 93.6%
COc1ccc(C/C(=N\O)c2ccc3c(c2OC)C=CC(C)(C)O3)nc1OC | 78.5 | 
COc1ccc([C@H](C)C(=O)c2ccc3c(c2OC)C=CC(C)(C)O3)nc1OC | 44.2 | response, % of control [2]: 88.4%
COc1ccc(CC(OC(C)=O)c2ccc3c(c2OC)C=CC(C)(C)O3)c(F)c1OC (stereo not given) | 69.3 | 
COc1ccc(C(C)(C)C(OC(=O)C2CC2)c2ccc3c(c2OC)C=CC(C)(C)O3)c(F)c1OC (stereo not given) | 111 | 
COc1ccc(C(C)C(OC(=O)C2CCC2)c2ccc3c(c2OC)C=CC(C)(C)O3)c(F)c1OC (stereo not given) | 69.5 | 
CCC(=O)OC(c1ccc2c(c1OC)C=CC(C)(C)O2)C(C)(C)c1ccc(OC)c(OC)c1F (stereo not given) | 88.2 | 
COc1ccc(C(C)(C)C(OC(N)=O)c2ccc3c(c2OC)C=CC(C)(C)O3)nc1OC (stereo not given) | 108 | 
COc1ccc(C(C)(C)C(O)c2ccc3c(c2OC)C=CC(C)(C)O3)c(F)c1OC (stereo not given) | 68 | 
COc1ccc(CC(=O)c2ccc3c(c2OC)C=CC(C)(C)O3)cc1OC | 85.3 | 
CNC(=O)OC(c1ccc2c(c1OC)C=CC(C)(C)O2)C(C)c1ccc(OC)c(OC)c1F (stereo not given) | 76.5 | 
COc1ccc(CC(OC(N)=O)c2ccc3c(c2OC)C=CC(C)(C)O3)nc1OC (stereo not given) | 75 | 
CCC(=O)OC(c1ccc2c(c1OC)C=CC(C)(C)O2)C(C)c1ccc(OC)c(OC)c1F (stereo not given) | 63.7 | 
COc1ccc(C(C)C(OC(=O)C2CC2)c2ccc3c(c2OC)C=CC(C)(C)O3)c(F)c1OC (stereo not given) | 35 | response, % of control [2]: 81.6%; inhibition at 20 µM [4]: 50%; Activity [5]: Dose-dependent effect
COc1ccc([C@H](C)[C@@H](OC(C)=O)c2ccc3c(c2OC)C=CC(C)(C)O3)c(F)c1OC (relative stereo) | 52.2 | inhibition [6]: Dose-dependent effect; response, % of control [2]: 63.2%; inhibition at 20 µM [4]: 50%; Activity [3]: Non-toxic; Activity [7]: Active; Activity [8]: Active; Activity [5]: Dose-dependent effect
CCC(c1ccc(OC)c(OC)c1F)C(OC(=O)C1CC1)c1ccc2c(c1OC)C=CC(C)(C)O2 (stereo not given) | 87.9 | 
COc1ccc([C@H](O)[C@@H](O)c2ccc3c(c2OC)C=CC(C)(C)O3)nc1OC (relative stereo) | 68.9 | 
COc1ccc(CC(O)c2ccc3c(c2OC)C=CC(C)(C)O3)nc1OC (stereo not given) | 75.2 | 
COc1ccc(CC(OC(C)=O)c2ccc3c(c2OC)C=CC(C)(C)O3)nc1OC (stereo not given) | 114 | 
COc1ccc(C(C)(C)C(OC(C)=O)c2ccc3c(c2OC)C=CC(C)(C)O3)nc1OC (stereo not given) | 113 | 
COc1ccc(C(C)(C)C(=O)c2ccc3c(c2OC)C=CC(C)(C)O3)nc1OC | 99.9 | 

Second part, led by results:

response, % of control [1] [%] | SMILES | further results
134 | COc1ccc(/C=C/c2ccc3c(c2OC)C=CC(C)(C)O3)c(F)c1OC | 
67.8 | COc1ccc(CC(=O)c2ccc3c(c2OC)C=CC(C)(C)O3)c(F)c1OC | 
83.4 | COc1ccc(C(C)(C)C(OC(C)=O)c2ccc3c(c2OC)C=CC(C)(C)O3)c(F)c1OC (stereo not given) | 
70.3 | COc1ccc(CC(OC(=O)C2CC2)c2ccc3c(c2OC)C=CC(C)(C)O3)c(F)c1OC (stereo not given) | 
133 | COc1ccc(/C=C/c2ccc3c(c2OC)C=CC(C)(C)O3)nc1OC | 
69.2 | COc1ccc(C(C)(C)C(O)c2ccc3c(c2OC)C=CC(C)(C)O3)nc1OC (stereo not given) | 
78.6 | COc1ccc(C(C)C(=O)c2ccc3c(c2OC)C=CC(C)(C)O3)c(F)c1OC (stereo not given) | 
75 | COc1ccc(C(C)C(O)c2ccc3c(c2OC)C=CC(C)(C)O3)c(F)c1OC (stereo not given) | 
74.9 | COc1ccc(C(C)(C)C(=O)c2ccc3c(c2OC)C=CC(C)(C)O3)c(F)c1OC | 
77.6 | COc1ccc(CC(=O)c2ccc3c(c2OC)C=CC(C)(C)O3)nc1OC | 
88.9 | COc1ccc(CC(OC(N)=O)c2ccc3c(c2OC)C=CC(C)(C)O3)c(F)c1OC (stereo not given) | 
68.1 | COc1ccc([C@H](O)[C@@H](O)c2ccc3c(c2OC)C=CC(C)(C)O3)c(F)c1OC (relative stereo) | 
89.3 | COc1ccc(C(C)C(=O)c2ccc3c(c2OC)C=CC(C)(C)O3)nc1OC (stereo not given) | 
96.7 | COc1ccc(C(C)C(OC(C)=O)c2ccc3c(c2OC)C=CC(C)(C)O3)nc1OC (stereo not given) | 
64.8 | CO/N=C(/Cc1ccc(OC)c(OC)n1)c1ccc2c(c1OC)C=CC(C)(C)O2 | response, % of control [2]: 74%
82.1 | COc1ccc([C@H](C)C(=O)c2ccc3c(c2OC)C=CC(C)(C)O3)cc1OC | 
71.2 | COc1ccc(C(C)C(O)c2ccc3c(c2OC)C=CC(C)(C)O3)nc1OC (stereo not given) | 
48.8 | COc1ccc(C(C)C(OC(N)=O)c2ccc3c(c2OC)C=CC(C)(C)O3)c(F)c1OC (stereo not given) | response, % of control [2]: 80.9%
74.3 | COc1ccc(CC(O)c2ccc3c(c2OC)C=CC(C)(C)O3)c(F)c1OC (stereo not given) | 
77.3 | CCC(=O)OC(Cc1ccc(OC)c(OC)c1F)c1ccc2c(c1OC)C=CC(C)(C)O2 (stereo not given) | 
79.4 | COc1ccc([C@H](C)[C@H](OC(C)=O)c2ccc3c(c2OC)C=CC(C)(C)O3)c(F)c1OC (relative stereo) | 
79.2 | COc1ccc(C/C(=N/O)c2ccc3c(c2OC)C=CC(C)(C)O3)nc1OC | 
